Experimental data taken from ChEMBL document CHEMBL4145441, “Discovery of N-(5-((5-chloro-4-((2-(isopropylsulfonyl)phenyl)amino)pyrimidin-2-yl)amino)-4-methoxy-2-(4-methyl-1,4-diazepan-1-yl)phenyl)acrylamide (CHMFL-ALK/EGFR-050) as a potent ALK/EGFR dual kinase inhibitor capable of overcoming a variety of ALK/EGFR associated drug resistant mutants in NSCLC” (Eur J Med Chem, 2017).

How the values were obtained:
NCI-H1975 [1] = experiment: Growth inhibition of human NCI-H1975 cells after 72 hrs by CellTiter-Glo assay; assay type: functional; settings: NCI-H1975, 72 h
Method in brief: (§1)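 Antiproliferative GI50 against H1975 and H3122 cells; each GI50 value obtained from triplicate testing.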

NCI-H3122 [2] = experiment: Growth inhibition of human NCI-H3122 cells after 72 hrs by CellTiter-Glo assay; assay type: functional; settings: NCI-H3122, 72 h; method in brief: as §1
[3] = biological target: T1, Epidermal growth factor receptor (Homo sapiens, UniProt P00533); experiment: Inhibition of TEL-fused EGFR (unknown origin) expressed in mouse BAF3 cells assessed as decrease in cell proliferation after 72 hrs by CellTiter-Glo assay; assay type: cell-based
[4] = system: Epidermal growth factor receptor (Homo sapiens), P00533 [T790M]; experiment: Inhibition of TEL-fused EGFR T790M mutant (unknown origin) expressed in mouse BAF3 cells assessed as decrease in cell proliferation after 72 hrs by CellTiter-Glo assay; assay type: cell-based
NCI-H1355 = experiment: Antiproliferative activity against human NCI-H1355 cells harboring wild-type EGFR after 72 hrs by CellTiter-Glo assay; assay type: functional; settings: NCI-H1355, 72 h
NCI-H3122 [5] = experiment: Antiproliferative activity against human NCI-H3122 cells harboring EML4-fused ALK varian1 after 72 hrs by CellTiter-Glo assay; assay type: functional; settings: NCI-H3122, 72 h; method in brief: as §1
NCI-H2122 = experiment: Antiproliferative activity against human NCI-H2122 cells harboring wild-type EGFR after 72 hrs by CellTiter-Glo assay; assay type: functional; settings: NCI-H2122, 72 h
[6] = system: Epidermal growth factor receptor (Homo sapiens), P00533 [C797S]; experiment: Inhibition of TEL-fused EGFR C797S mutant (unknown origin) expressed in mouse BAF3 cells assessed as decrease in cell proliferation after 72 hrs by CellTiter-Glo assay; assay type: cell-based
A549 = experiment: Antiproliferative activity against human A549 cells harboring wild-type EGFR after 72 hrs by CellTiter-Glo assay; assay type: functional; settings: A549, 72 h
NCI-H1975 [7] = experiment: Antiproliferative activity against human NCI-H1975 cells harboring EGFR L858R/T790M mutant after 72 hrs by CellTiter-Glo assay; assay type: functional; settings: NCI-H1975, 72 h; method in brief: as §1
[8] = Antiproliferative activity against CHO cells after 72 hrs by CellTiter-Glo assay; assay type: cell-based, Cricetulus griseus; settings: chinese hamster
NCI-H3255 = experiment: Antiproliferative activity against human H3255 cells harboring EGFR L858R mutant after 72 hrs by CellTiter-Glo assay; assay type: functional; settings: NCI-H3255, 72 h
HCC827 = experiment: Antiproliferative activity against human HCC827 cells harboring EGFR del19 mutant after 72 hrs by CellTiter-Glo assay; assay type: functional; settings: HCC827, 72 h
[9] = system: Epidermal growth factor receptor (Homo sapiens), P00533 [L858R,T790M]; experiment: Inhibition of full length EGFR L858R/T790M mutant (unknown origin) expressed in mouse BAF3 cells assessed as decrease in cell proliferation after 72 hrs by CellTiter-Glo assay; assay type: cell-based
[10] = system: Epidermal growth factor receptor (Homo sapiens), P00533 [L858R,T790M,C797S]; experiment: Inhibition of full length EGFR L858R/T790M/C797S mutant (unknown origin) expressed in mouse BAF3 cells assessed as decrease in cell proliferation after 72 hrs by CellTiter-Glo assay; assay type: cell-based
[11] = system: Epidermal growth factor receptor (Homo sapiens), P00533 [L858R]; experiment: Inhibition of full length EGFR L858R mutant (unknown origin) expressed in mouse BAF3 cells assessed as decrease in cell proliferation after 72 hrs by CellTiter-Glo assay; assay type: cell-based
NCI-H2228 = experiment: Antiproliferative activity against human NCI-H2228 cells harboring EML4-fused ALK varian3 after 72 hrs by CellTiter-Glo assay; assay type: functional; settings: NCI-H2228, 72 h
[12] = biological target: T1, Epidermal growth factor receptor; experiment: Inhibition of full length EGFR del19 mutant (unknown origin) expressed in mouse BAF3 cells assessed as decrease in cell proliferation after 72 hrs by CellTiter-Glo assay; assay type: cell-based
PC-9 = experiment: Antiproliferative activity against human PC9 cells harboring EGFR del19 mutant after 72 hrs by CellTiter-Glo assay; assay type: functional; settings: PC-9, 72 h
[13] = Antiproliferative activity against mouse BAF3 cells after 72 hrs by CellTiter-Glo assay; assay type: cell-based
[14] = Antiproliferative activity against CHL cells after 72 hrs by CellTiter-Glo assay; assay type: cell-based, Cricetulus griseus; settings: chinese hamster

T1 sequence (P00533 whole entry, the tested form may be a part): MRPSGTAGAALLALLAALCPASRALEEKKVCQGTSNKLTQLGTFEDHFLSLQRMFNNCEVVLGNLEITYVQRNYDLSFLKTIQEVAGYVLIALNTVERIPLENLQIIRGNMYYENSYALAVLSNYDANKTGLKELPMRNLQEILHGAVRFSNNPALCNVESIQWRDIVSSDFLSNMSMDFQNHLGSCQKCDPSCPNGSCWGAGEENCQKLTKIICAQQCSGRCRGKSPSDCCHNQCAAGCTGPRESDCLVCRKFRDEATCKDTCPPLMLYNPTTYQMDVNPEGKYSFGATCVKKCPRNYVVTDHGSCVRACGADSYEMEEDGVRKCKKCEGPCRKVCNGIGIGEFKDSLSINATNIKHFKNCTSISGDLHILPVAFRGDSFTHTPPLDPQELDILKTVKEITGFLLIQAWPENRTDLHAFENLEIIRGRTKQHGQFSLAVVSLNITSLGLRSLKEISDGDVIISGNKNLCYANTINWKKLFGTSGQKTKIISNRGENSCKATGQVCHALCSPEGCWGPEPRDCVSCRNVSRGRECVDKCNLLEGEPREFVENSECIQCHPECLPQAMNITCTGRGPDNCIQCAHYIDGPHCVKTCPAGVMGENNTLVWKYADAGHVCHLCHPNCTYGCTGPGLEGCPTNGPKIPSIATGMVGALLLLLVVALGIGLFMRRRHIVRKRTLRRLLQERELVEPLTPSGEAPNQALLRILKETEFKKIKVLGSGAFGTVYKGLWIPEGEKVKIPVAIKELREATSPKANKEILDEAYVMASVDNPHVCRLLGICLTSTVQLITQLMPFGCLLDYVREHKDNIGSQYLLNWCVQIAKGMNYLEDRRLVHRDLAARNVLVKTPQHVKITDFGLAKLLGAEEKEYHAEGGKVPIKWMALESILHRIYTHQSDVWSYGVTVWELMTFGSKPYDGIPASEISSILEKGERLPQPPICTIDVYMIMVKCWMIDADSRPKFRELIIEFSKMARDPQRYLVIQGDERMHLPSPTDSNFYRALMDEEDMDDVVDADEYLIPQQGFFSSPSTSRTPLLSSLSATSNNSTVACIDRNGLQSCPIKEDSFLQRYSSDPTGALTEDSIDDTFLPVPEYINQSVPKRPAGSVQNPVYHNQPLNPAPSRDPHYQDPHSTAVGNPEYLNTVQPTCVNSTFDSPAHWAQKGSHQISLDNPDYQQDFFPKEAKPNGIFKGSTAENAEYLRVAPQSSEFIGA
Chain of Epidermal growth factor receptor (Homo sapiens), P00533 [T790M] (P00533 whole entry T790M, the tested form may be a part): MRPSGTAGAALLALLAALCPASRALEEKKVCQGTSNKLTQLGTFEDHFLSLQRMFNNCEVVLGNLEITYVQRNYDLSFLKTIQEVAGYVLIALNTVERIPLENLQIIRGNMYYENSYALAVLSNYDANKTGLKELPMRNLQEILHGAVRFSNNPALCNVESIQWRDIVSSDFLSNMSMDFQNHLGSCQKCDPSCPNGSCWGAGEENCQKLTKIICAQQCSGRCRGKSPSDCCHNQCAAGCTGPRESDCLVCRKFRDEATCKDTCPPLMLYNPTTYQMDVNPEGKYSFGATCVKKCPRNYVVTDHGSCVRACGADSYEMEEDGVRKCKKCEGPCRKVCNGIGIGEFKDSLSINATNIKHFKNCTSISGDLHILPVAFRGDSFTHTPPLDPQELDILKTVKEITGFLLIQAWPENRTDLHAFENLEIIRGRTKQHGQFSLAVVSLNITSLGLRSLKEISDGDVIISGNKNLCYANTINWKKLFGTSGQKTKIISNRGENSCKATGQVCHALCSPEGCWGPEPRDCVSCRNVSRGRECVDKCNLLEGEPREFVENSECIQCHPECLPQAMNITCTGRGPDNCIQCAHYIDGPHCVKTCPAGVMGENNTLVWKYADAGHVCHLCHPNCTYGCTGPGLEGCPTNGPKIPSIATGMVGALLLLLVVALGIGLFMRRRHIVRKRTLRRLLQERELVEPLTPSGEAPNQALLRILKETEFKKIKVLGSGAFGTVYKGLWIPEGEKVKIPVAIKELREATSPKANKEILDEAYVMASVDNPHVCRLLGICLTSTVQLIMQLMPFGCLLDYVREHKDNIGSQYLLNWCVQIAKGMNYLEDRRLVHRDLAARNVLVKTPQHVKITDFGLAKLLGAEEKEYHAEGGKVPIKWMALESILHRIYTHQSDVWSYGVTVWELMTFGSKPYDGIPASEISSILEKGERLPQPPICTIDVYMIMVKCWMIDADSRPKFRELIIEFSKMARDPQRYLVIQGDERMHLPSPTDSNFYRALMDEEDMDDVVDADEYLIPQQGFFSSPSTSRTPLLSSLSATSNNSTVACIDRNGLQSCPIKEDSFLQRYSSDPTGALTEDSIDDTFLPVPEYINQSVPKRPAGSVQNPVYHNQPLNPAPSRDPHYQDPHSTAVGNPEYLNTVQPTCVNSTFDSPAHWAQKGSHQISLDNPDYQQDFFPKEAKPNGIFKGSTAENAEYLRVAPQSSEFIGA
Chain of Epidermal growth factor receptor (Homo sapiens), P00533 [C797S] (P00533 whole entry C797S, the tested form may be a part): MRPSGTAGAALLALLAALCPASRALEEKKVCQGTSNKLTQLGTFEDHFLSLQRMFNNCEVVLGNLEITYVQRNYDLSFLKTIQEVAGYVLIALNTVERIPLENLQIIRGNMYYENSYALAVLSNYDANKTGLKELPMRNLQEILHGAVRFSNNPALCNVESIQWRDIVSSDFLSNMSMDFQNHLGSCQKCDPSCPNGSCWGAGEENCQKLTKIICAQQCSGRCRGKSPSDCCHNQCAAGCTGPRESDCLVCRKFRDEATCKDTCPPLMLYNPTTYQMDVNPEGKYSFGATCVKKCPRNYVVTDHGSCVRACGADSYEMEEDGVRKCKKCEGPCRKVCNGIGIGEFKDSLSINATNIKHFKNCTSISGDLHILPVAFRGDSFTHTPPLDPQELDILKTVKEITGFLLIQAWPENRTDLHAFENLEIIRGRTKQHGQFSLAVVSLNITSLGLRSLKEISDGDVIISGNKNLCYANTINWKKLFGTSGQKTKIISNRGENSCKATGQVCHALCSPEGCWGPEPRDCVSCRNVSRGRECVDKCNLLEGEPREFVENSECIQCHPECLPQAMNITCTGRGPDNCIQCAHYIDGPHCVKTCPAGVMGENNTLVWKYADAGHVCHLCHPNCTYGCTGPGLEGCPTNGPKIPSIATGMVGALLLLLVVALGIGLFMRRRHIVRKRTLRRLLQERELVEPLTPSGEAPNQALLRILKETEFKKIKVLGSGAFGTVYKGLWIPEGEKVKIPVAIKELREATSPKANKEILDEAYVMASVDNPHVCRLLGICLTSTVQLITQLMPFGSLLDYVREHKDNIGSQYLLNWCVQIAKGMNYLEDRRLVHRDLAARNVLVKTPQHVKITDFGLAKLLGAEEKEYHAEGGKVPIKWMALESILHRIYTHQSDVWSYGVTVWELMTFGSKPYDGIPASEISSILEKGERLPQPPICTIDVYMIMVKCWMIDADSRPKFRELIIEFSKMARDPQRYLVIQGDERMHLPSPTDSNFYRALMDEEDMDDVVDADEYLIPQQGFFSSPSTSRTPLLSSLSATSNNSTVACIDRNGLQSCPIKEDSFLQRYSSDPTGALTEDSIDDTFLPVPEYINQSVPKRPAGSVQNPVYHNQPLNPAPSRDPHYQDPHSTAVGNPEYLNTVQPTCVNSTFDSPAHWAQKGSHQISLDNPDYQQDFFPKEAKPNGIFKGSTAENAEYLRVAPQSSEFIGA
Chain of Epidermal growth factor receptor (Homo sapiens), P00533 [L858R,T790M] (P00533 whole entry T790M/L858R, looked up): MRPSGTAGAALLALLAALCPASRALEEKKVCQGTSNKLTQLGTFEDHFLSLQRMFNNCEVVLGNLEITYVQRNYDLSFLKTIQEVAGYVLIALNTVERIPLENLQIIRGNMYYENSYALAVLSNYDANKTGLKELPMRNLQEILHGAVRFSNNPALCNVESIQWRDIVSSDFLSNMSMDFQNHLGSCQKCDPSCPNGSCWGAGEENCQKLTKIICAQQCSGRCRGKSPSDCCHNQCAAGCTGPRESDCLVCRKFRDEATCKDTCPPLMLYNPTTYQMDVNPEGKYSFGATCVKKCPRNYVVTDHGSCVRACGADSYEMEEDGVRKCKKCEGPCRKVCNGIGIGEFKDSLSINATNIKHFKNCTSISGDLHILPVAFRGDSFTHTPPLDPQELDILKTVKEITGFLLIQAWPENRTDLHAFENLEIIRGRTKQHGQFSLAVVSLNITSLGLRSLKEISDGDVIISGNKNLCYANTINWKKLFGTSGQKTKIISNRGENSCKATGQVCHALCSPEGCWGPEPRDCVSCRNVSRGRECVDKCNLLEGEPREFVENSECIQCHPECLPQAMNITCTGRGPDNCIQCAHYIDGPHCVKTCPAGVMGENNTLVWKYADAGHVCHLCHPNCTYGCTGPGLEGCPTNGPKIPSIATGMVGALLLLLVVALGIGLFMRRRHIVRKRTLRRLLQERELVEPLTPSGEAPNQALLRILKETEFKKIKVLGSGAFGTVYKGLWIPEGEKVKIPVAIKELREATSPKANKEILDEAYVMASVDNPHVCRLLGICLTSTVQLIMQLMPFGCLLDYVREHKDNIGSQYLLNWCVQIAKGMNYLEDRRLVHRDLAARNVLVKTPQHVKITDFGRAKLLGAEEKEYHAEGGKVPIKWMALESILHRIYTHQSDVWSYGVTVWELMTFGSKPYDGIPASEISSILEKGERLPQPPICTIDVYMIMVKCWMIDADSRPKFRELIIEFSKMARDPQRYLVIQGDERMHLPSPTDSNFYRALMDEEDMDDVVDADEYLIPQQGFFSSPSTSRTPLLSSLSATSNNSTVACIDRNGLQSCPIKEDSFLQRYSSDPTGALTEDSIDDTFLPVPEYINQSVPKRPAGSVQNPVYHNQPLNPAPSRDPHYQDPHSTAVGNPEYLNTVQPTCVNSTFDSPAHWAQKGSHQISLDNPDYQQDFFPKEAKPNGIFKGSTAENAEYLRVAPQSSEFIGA

Compound | GI50 (NCI-H1975 [1]) | GI50 (NCI-H3122 [2]) | other results
C=CC(=O)Nc1cc(Nc2ncc(Cl)c(Nc3c(F)cccc3F)n2)c(OC)cc1N1CCN(C)CC1 | 130 nM | 2900 nM | 
C=CC(=O)Nc1cc(Nc2ncc(Cl)c(Nc3ccccc3C(=O)NC)n2)c(OC)cc1N1CCN(C)CC1 | 50 nM | 3.5 nM | 
C=CC(=O)Nc1cc(Nc2ncc(Cl)c(Nc3ccccc3C#N)n2)c(OC)cc1N1CCN(C(C)C)CC1 | 430 nM | 110 nM | 
C=CC(=O)Nc1cc(Nc2ncc(Cl)c(Nc3ccccc3S(=O)(=O)C(C)C)n2)ccc1N1CCC(N2CCN(C)CC2)CC1 | 7100 nM | 4900 nM | 
C=CC(=O)Nc1cc(Nc2nccc(Nc3ccccc3S(=O)(=O)C(C)C)n2)c(OC)cc1N1CCN(CC)CC1 | 190 nM | 41 nM | 
C=CC(=O)Nc1cc(Nc2ncc(Cl)c(Nc3ccccc3C(=O)NC)n2)c(OC)cc1N1CCN(C(C)=O)CC1 | 250 nM | 12 nM | 
C=CC(=O)Nc1cc(Nc2ncc(Cl)c(Nc3ccccc3S(=O)(=O)N(C)C)n2)c(OC)cc1N1CCN(C)CC1 | 31 nM | 11 nM | 
C=CC(=O)Nc1cc(Nc2ncc(Cl)c(Nc3ccccc3C(=O)NC)n2)c(OC)cc1N1CCN(C(C)C)CC1 | 79 nM | 4.5 nM | 
C=CC(=O)Nc1cc(Nc2ncc(Cl)c(Nc3ccccc3P(C)(C)=O)n2)c(OC)cc1N1CCN(CC)CC1 | 26 nM | 37 nM | 
C=CC(=O)Nc1cc(Nc2ncc(Cl)c(Nc3ccccc3S(=O)(=O)C(C)C)n2)c(OC)cc1N1CCN(S(C)(=O)=O)CC1 | 40 nM |  | 
C=CC(=O)Nc1cc(Nc2ncc(C)c(Nc3ccccc3S(=O)(=O)C(C)C)n2)c(OC)cc1N1CCN(CC)CC1 | 43 nM | 2 nM | 
C=CC(=O)Nc1cc(Nc2ncc(Cl)c(Nc3ccccc3NC(=O)C(C)(C)C)n2)c(OC)cc1N1CCN(C)CC1 | 950 nM | 6500 nM | 
C=CC(=O)Nc1cc(Nc2ncc(Cl)c(NC3CC3)n2)c(OC)cc1N1CCN(C)CC1 | > 10000 nM | 3200 nM | 
C=CC(=O)Nc1cc(Nc2ncc(Cl)c(Nc3ccccc3P(C)(C)=O)n2)c(OC)cc1N1CCC(N(C)C)CC1 | 220 nM | 140 nM | 
C=CC(=O)Nc1cc(Nc2ncc(Cl)c(Nc3ccccc3S(=O)(=O)C(C)C)n2)c(OC)cc1N1CCCCC1 | 240 nM | 29 nM | 
C=CC(=O)Nc1cc(Nc2ncc(Cl)c(Nc3ccccc3S(=O)(=O)C(C)C)n2)c(OC)cc1N1CCC(N2CCN(C)CC2)CC1 | 23 nM |  | 
COc1cc(N2CCC(N3CCN(C)CC3)CC2)ccc1Nc1ncc(Cl)c(Nc2ccccc2S(=O)(=O)C(C)C)n1 |  |  | GI50 [3]: 560 nM; GI50 [4]: 420 nM
C=CC(=O)Nc1cc(Nc2ncc(Cl)c(NCc3cccs3)n2)c(OC)cc1N1CCN(C)CC1 | 220 nM | 270 nM | 
C=CC(=O)Nc1cc(Nc2ncc(Cl)c(Nc3ccc(F)c(Cl)c3)n2)c(OC)cc1N1CCN(C)CC1 | 100 nM | 300 nM | 

Compound | GI50 (NCI-H1975 [1]) | GI50 (NCI-H3122 [2]) | other results
C=CC(=O)Nc1cc(Nc2ncc(Cl)c(Nc3ccccc3C#N)n2)c(OC)cc1N1CCC(N2CCN(C)CC2)CC1 | 200 nM | 98 nM | 
C=CC(=O)Nc1cc(Nc2ncc(Cl)c(Nc3ccccc3P(C)(C)=O)n2)c(OC)cc1N1CCOCC1 | 780 nM | 360 nM | 
C=CC(=O)Nc1cc(Nc2ncc(Cl)c(Nc3cccc(C(F)(F)F)c3)n2)c(OC)cc1N1CCN(C)CC1 | 260 nM | 770 nM | 
C=CC(=O)Nc1cc(Nc2ncc(Cl)c(Nc3ccccc3C(=O)NC)n2)c(OC)cc1N1CCN(C2CCN(C)CC2)CC1 | 120 nM | 18 nM | 
CCC(=O)Nc1cc(Nc2ncc(Cl)c(Nc3ccccc3S(=O)(=O)C(C)C)n2)c(OC)cc1N1CCCN(C)CC1 |  |  | GI50 (NCI-H1355): 2200 nM; GI50 (NCI-H3122 [5]): < 0.3 nM; GI50 [3]: 1500 nM; GI50 (NCI-H2122): 3300 nM; GI50 [6]: 360 nM; GI50 (A549): 1200 nM; GI50 [4]: 800 nM; GI50 (NCI-H1975 [7]): 700 nM; GI50 at 72 h [8]: 3600 nM; GI50 (NCI-H3255): 830 nM; GI50 (HCC827): 2600 nM; GI50 [9]: 290 nM; GI50 [10]: 1700 nM; GI50 [11]: 370 nM; GI50 (NCI-H2228): 100 nM; GI50 [12]: 270 nM; GI50 (PC-9): 340 nM; GI50 at 72 h [13]: 7100 nM; GI50 at 72 h [14]: 1300 nM
C=CC(=O)Nc1cc(Nc2ncc(Cl)c(Nc3ccccc3S(=O)(=O)C(C)C)n2)c(OC)cc1N1CCN(CCOC)CC1 | 41 nM |  | 
C=CC(=O)Nc1cc(Nc2ncc(Cl)c(Nc3ccccc3C#N)n2)c(OC)cc1N1CCOCC1 | 1200 nM | 370 nM | 
C=CC(=O)Nc1cc(Nc2ncc(Cl)c(Nc3ccccc3S(=O)(=O)C(C)C)n2)c(OC(C)C)cc1N1CCN(CC)CC1 | 300 nM | < 0.3 nM | 
C=CC(=O)Nc1cc(Nc2ncc(C)c(Nc3ccccc3S(=O)(=O)C(C)C)n2)c(OC)cc1N1CCC(N2CCN(C)CC2)CC1 | 27 nM |  | 
C=CC(=O)Nc1cc(Nc2ncc(Cl)c(Nc3ccccc3S(=O)(=O)C(C)C)n2)c(OC)cc1N1CCN(C)CC1 | 43 nM | 33 nM | 
C=CC(=O)Nc1cc(Nc2ncc(Cl)c(N(C)c3cccc(C(F)(F)F)c3)n2)c(OC)cc1N1CCN(C)CC1 | 1800 nM | 3600 nM | 
C=CC(=O)Nc1cc(Nc2ncc(Cl)c(Nc3ccccc3C#N)n2)c(OC)cc1N1CCN(CC)CC1 | 440 nM | 110 nM | 
C=CC(=O)Nc1cc(Nc2ncc(Cl)c(Nc3ccccc3P(C)(C)=O)n2)c(OC)cc1N1CCN(S(C)(=O)=O)CC1 | 890 nM | 800 nM | 
C=CC(=O)Nc1cc(Nc2ncc(Cl)c(Nc3ccccc3S(=O)(=O)C(C)C)n2)c(OC)cc1N1CCN(C(C)C)CC1 | 25 nM |  | 
C[C@@H](Oc1cc(-c2cnn(C3CCNCC3)c2)cnc1N)c1c(Cl)ccc(F)c1Cl [CRIZOTINIB] |  |  | GI50 (NCI-H3122 [5]): 37 nM; GI50 at 72 h [8]: 3200 nM; GI50 at 72 h [13]: 1100 nM; GI50 at 72 h [14]: 450 nM
C=CC(=O)Nc1cc(Nc2ncc(Cl)c(Nc3ccccc3S(=O)(=O)C(C)C)n2)c(OC)cc1N1CCN(C2CCCCC2)CC1 | 77 nM |  | 
C=CC(=O)Nc1cccc(Oc2nc(Nc3ccc(N4CCN(C)CC4)cc3OC)ncc2Cl)c1 |  |  | GI50 (NCI-H1355): 5300 nM; GI50 (NCI-H2122): 5700 nM; GI50 [6]: 890 nM; GI50 (A549): > 10000 nM; GI50 [4]: 2.1 nM; GI50 (NCI-H1975 [7]): 56 nM; GI50 at 72 h [8]: 3900 nM; GI50 (NCI-H3255): 390 nM; GI50 (HCC827): 7.4 nM; GI50 (PC-9): 27 nM; GI50 at 72 h [14]: 4400 nM
C=CC(=O)Nc1cc(Nc2ncc(Cl)c(Nc3ccccc3P(C)(C)=O)n2)c(OC)cc1N1CCC(N2CCCCC2)CC1 | 41 nM | 78 nM | 
C=CC(=O)Nc1cc(Nc2ncc(Cl)c(Nc3ccccc3S(=O)(=O)C(C)C)n2)c(OC)cc1N1CCOCC1 | 1200 nM | < 0.3 nM | 
